Laboratory results taken from ChEMBL document CHEMBL4513216, “Probing the Open Global Health Chemical Diversity Library for Multistage-Active Starting Points for Next-Generation Antimalarials” (ACS Infect Dis, 2020).

Assay: Toxicity liver stage against HepG2, at 10uM
Format: cell-based
Design: test concentration 10 uM, cell line HepG2-A16-CD81EGFP
Settings: human, HepG2-A16-CD81EGFP cells; read-out: INHIBITION
Outline: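 Uninfected HepG2-A16-CD81EGFP cells, 3 × 10^3 per well, 1536-well, plated on prespotted compound at 10 μM final, parasite-free screening media added to match infected plates; puromycin 10 μM positive, DMSO 0.5% negative; run in parallel with 48 h PbLuc assay at 37 °C, 5% CO2; viability by CellTiter-Glo luminescence, normalized to controls.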

| Structure (SMILES) | cytotoxicity at 10 µM [%] |
| --- | --- |
| Cc1cccn2c(=O)cc(CSCC(=O)Nc3nnc(C(C)C)s3)nc12 | 0.879 |
| CC(C)c1ccc(C2CC(=O)Nc3c2cnn3C)cc1 (stereo not given) | -2.9 |
| O=C(CCc1nc2cccnc2[nH]1)Nc1ccc2c(c1)NC(=O)CO2 | -1.94 |
| COc1ccccc1CN(C)Cc1ccnc(C2CCCO2)n1 (stereo not given) | 4.65 |
| CNc1cc(C2CN(CC(=O)N(C)C)CCO2)nc(C)n1 (stereo not given) | -14.4 |
| Cc1cc(N2CCCC2c2cncc(N(C)C)n2)ncn1 (stereo not given) | -15.2 |
| COc1ccccc1CN1CCC(O)(Cn2ccc3ncccc32)CC1 | -0.692 |
| O=C(c1ccco1)N1CCCC(c2cc(C(F)F)n3ncnc3n2)C1 (stereo not given) | 4.4 |
| O=C(Cc1cccc(F)c1F)NS(=O)(=O)c1cncc(Cl)c1 | 14.5 |
| COc1ccccc1CC(C)N(C)S(C)(=O)=O (stereo not given) | 14 |
| CN(Cc1ccsc1)C(=O)COC(=O)c1cc(Cl)c[nH]1 | -3.73 |
| O=C1NCCCCC1NC(=O)C1(c2cccc(Cl)c2)CC1 (stereo not given) | 2.68 |
| CC1CN(C(=O)NCc2ccn(C)c2)CCN1CC(F)(F)F (stereo not given) | -4.32 |
| CCS(=O)(=O)Cc1ccn(-c2cccc(F)c2)n1 | -0.988 |
| CCc1nc(CN(C)CC(=O)NC(C)C)cs1 | 1.48 |
| O=C(c1cccnc1)N(Cc1ccncc1)C1CC1 | 8.32 |
| Cc1ccc(C(=O)N2CCSCC2)cc1NC(C)C | -3.42 |
| O=C1CC2(CCSC2)C(=O)N1Cc1ncc(-c2ccccc2)o1 (stereo not given) | 14.4 |
| CN(Cc1cccc(F)c1)C(=O)c1ccncc1Cl | 10.5 |
| Cc1nnc([C@H]2C[C@H]3CN(C(=O)Cc4ccc(F)cc4)CC[C@@H]3O2)o1 | -104 |
| CCS(=O)(=O)N1CCC2(CN(Cc3ccc(C)o3)C2)C1 | -109 |
| O=c1ccc2c(n1CC1CC1)CCC(NS(=O)(=O)C1CC1)C2 (stereo not given) | -63.9 |
| CC(C)c1nnsc1CNC(=O)C1CCN(C(=O)C2CC2)CC1 | -0.439 |

| Structure (SMILES) | cytotoxicity at 10 µM [%] |
| --- | --- |
| CCN1CC(C(=O)NCc2cccc(SC)c2)CC1=O (stereo not given) | 4.68 |
| Cc1nc(N(C)Cc2cccc(O)c2)nc2cc(S(C)(=O)=O)ccc12 | -2.54 |
| CC(=O)N[C@@H]1CN(C2CCN(c3ccccc3F)CC2)C[C@H]1C(C)C | -14.5 |
| CCN1CC2(CCN(C(=O)C(C)Oc3cccc(Cl)c3)CC2)OC1=O (stereo not given) | -4.68 |
| COc1nc(C)c(C(=O)N2CCc3[nH]nc(Cc4ccccc4)c3C2)s1 | -2.53 |
| CCN(Cc1noc(C)n1)C(=O)C(c1ccccc1C)N(C)C (stereo not given) | 1.89 |
| O=C(Nc1cnc2n1CCCC2)c1cccc(NC(=O)C2CCCC2)c1 | -5.09 |
| CC(C)C1CN(C(=O)c2ccc(Cl)cn2)CCCN1CC1CC1 (stereo not given) | 5.15 |
| CCC(Cn1ccnc1)n1cnc2scc(C)c2c1=O (stereo not given) | 10.7 |
| CC(C)NCc1cc2n(n1)CCN(C1CCCCC1)C2 | -8.9 |
| CCn1ccnc1CN1C[C@@H](NC(=O)C2CC2)[C@H](c2ccc(C)cc2)C1 | 2.63 |
| CC(Oc1ccc(F)cc1F)C(=O)N1CCC2(CCCO2)CC1 (stereo not given) | 2.24 |
| CC(C)(C)c1cc(CN2CCOC(CN)C2)n[nH]1 (stereo not given) | -12.1 |
| CN(Cc1ccccc1)C(=O)CCN1C[C@H](C2CC2)[C@@H](N(C)C)C1 | -1.21 |
| Cc1ncc(CN2CCN(C(=O)C3CCC3)[C@@H]3CS(=O)(=O)C[C@@H]32)cn1 | -4.19 |
| NS(=O)(=O)Cc1cccc(C(=O)N2CCCC(n3cccn3)C2)c1 (stereo not given) | 1.25 |
| Cn1cc(CN2CCC3(CCN(c4cnn(C)c4)C3=O)C2)cn1 (stereo not given) | -83.4 |
| NC(=O)N1C[C@H]2CN(Cc3nccs3)C[C@H]2C1 | 2.6 |
| CN1CCN(S(=O)(=O)c2ccccc2)Cc2cccnc21 | -104 |
| Cc1occc1C(=O)N1CCC2(CC1)CN(c1ccccn1)CCO2 | -75.6 |
| Cn1cc(N2CC3(CCN(Cc4nccn4C)C3)CC2=O)cn1 (stereo not given) | -72.8 |
| O=C(c1cscn1)N1CCC2(CCN(Cc3nccs3)CC2)C1 | -69 |
